Reference: ChEMBL document CHEMBL4038329, “Side-Chain Modified Ergosterol and Stigmasterol Derivatives as Liver X Receptor Agonists” (J Med Chem, 2017)
Active and inactive are the calls of the source. The calls are words filed in the database; no cut-off is given here.

Assays:
[1] = target: T1, Oxysterols receptor LXR-alpha (Homo sapiens) (UniProt Q13133); assay: Activation of GAL4 fused human LXR alpha expressed in HEK293 cells after 24 hrs by luciferase reporter gene assay relative to 22R-HC; type: cell-based
T1 sequence (whole entry): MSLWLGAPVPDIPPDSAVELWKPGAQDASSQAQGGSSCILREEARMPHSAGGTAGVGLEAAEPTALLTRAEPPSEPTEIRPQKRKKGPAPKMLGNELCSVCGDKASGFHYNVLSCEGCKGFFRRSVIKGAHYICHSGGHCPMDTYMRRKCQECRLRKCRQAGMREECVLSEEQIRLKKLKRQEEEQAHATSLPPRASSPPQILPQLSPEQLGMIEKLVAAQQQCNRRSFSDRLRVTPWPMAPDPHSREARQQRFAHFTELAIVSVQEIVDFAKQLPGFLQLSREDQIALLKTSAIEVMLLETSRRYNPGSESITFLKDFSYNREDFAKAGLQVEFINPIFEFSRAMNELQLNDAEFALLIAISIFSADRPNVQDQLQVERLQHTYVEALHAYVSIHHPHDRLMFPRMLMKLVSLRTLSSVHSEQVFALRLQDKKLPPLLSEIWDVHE
Method in brief: (§1)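 HEK293 cells carrying the Gal4-LXR-α or Gal4-LXR-β chimera plus the pMH100X4-TK-luc and Renilla reporters. Treatment started 6 h post-transfection and ran 24 h. Dual luciferase read-out. Efficacy is given as % of the response to 8 μM 22R-HC, ± SD, from three to five independent experiments.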

[2] = target: T2, Oxysterols receptor LXR-beta (Homo sapiens) (UniProt P55055); assay: Activation of GAL4 fused human LXR beta expressed in HEK293 cells after 24 hrs by luciferase reporter gene assay relative to 22R-HC; type: cell-based; method in brief: as §1
T2 sequence (whole entry): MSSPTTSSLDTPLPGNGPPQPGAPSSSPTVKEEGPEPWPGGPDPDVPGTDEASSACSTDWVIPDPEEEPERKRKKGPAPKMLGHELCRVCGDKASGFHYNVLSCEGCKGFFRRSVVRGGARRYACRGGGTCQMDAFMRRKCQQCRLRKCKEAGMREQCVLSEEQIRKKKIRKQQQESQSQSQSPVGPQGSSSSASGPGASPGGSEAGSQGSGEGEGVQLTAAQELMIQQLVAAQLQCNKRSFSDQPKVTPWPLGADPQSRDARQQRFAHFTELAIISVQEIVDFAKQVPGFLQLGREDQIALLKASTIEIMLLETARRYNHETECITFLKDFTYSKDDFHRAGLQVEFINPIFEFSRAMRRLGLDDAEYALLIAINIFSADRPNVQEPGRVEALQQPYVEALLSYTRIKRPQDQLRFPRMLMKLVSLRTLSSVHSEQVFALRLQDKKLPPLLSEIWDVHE

[3] = Agonist activity at LXR in human HepG2 cells assessed as upregulation of FASN mRNA levels at 10 uM after 6 hrs by qPCR analysis; type: cell-based
Method in brief: (§2)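 HepG2 cells treated with ligand (10 μM). Total RNA was extracted with TRIZOL; 2 µg was reverse-transcribed (1 h, 42 °C). SREBP1c, FASN and SCD1 transcripts were measured by qPCR. Mean ± SD of three biological samples; ANOVA with Dunnett's test.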

[4] = Agonist activity at LXR in human HepG2 cells assessed as upregulation of SREBP1c mRNA levels at 10 uM after 6 hrs by qPCR analysis; type: cell-based; method in brief: as §2
[5] = Agonist activity at LXR in human U937 cells assessed as upregulation of SCD1 mRNA levels at 10 uM after 6 hrs by qPCR analysis relative to control; type: cell-based; details: for Activity: human, 6 h, 10 µM; for fold induction at 10 µM: Homo sapiens, U-937, 6 h, read-out: FC
Method in brief: (§3)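 U937 cells, 3x10⁶ in 10 ml RPMI with 10% FBS, differentiated with PMA 10 ng/ml for 72 h at 37 °C, then treated with ligand (10 μM) for 6 h. Total RNA was isolated with TRIZOL; 2 µg was reverse-transcribed for 1 h at 42 °C. Transcripts were measured by qPCR. Mean ± SD of three biological samples; ANOVA with Dunnett's test.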

[6] = Agonist activity at LXR in human U937 cells assessed as upregulation of SREBP1c mRNA levels at 10 uM after 6 hrs by qPCR analysis; type: cell-based; method in brief: as §3
[7] = Agonist activity at LXR in human U937 cells assessed as upregulation of FASN mRNA levels at 10 uM after 6 hrs by qPCR analysis; type: cell-based; method in brief: as §3
Homo sapiens [8] = species on record: Homo sapiens; assay: Agonist activity at LXR in human U937 cells assessed as upregulation of ABCA1 mRNA levels at 10 uM after 6 hrs by qPCR analysis; type: cell-based; method in brief: as §3
Homo sapiens [9] = species on record: Homo sapiens; assay: Agonist activity at LXR in human U937 cells assessed as downregulation of LPS-induced TNFalpha mRNA expression at 10 uM after 6 hrs by qPCR analysis; type: cell-based
Method in brief: (§4)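 PMA-differentiated U937 cells (10 ng/ml PMA, 72 h) were given LPS 100 ng/ml together with compound (10 μM) for 6 h. CCL2 and TNFα mRNA were measured by qPCR after TRIZOL RNA extraction and reverse transcription. Three biological samples per group, mean ± SD.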

[10] = Agonist activity at LXR in human HepG2 cells assessed as upregulation of SCD1 mRNA levels at 10 uM after 6 hrs by qPCR analysis; type: cell-based; method in brief: as §2
HEK293 = assay: Activation of GAL4 fused human RXR expressed in HEK293 cells at 10 uM after 24 hrs by luciferase reporter gene assay
[11] = target: T3, Peroxisome proliferator-activated receptor gamma (Homo sapiens) (UniProt P37231); assay: Activation of GAL4 fused human PPARgamma expressed in HEK293 cells at 10 uM after 24 hrs by luciferase reporter gene assay
T3 sequence (whole entry): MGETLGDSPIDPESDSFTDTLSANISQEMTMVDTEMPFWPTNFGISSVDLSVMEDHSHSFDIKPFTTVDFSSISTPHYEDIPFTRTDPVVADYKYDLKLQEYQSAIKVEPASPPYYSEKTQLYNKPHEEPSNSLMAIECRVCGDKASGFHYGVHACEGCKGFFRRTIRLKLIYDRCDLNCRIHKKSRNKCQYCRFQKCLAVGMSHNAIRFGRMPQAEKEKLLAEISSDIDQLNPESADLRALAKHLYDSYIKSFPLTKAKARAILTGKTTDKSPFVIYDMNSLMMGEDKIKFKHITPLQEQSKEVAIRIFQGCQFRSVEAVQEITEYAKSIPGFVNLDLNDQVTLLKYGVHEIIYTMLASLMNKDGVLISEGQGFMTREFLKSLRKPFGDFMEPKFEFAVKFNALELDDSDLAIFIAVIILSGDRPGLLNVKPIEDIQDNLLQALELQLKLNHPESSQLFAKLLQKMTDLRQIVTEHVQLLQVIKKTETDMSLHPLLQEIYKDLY

[12] = target: T4, Oxysterols receptor LXR-beta (Homo sapiens, UniProt P55055); assay: Activation of GAL4 fused human LXR beta expressed in HEK293 cells after 24 hrs by luciferase reporter gene assay; type: cell-based
T4 sequence (P55055 whole entry): T2 sequence (whole entry)
Method in brief: (§5)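 HEK293 cells (4x10⁴/well), grown in DMEM with 10% FBS at 37 °C under 5% CO₂, transiently co-transfected with pMH100X4-TK-luc, Renilla and the Gal4-LXR-α or Gal4-LXR-β plasmid. Dosing began 6 h after transfection and lasted 24 h, at 32, 16, 8, 4, 2 and 1 μM. Dual luciferase read-out. EC50 came from dose-response curves, averaged over three to five independent experiments, ± SD.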

Homo sapiens [13] = species on record: Homo sapiens; assay: Agonist activity at LXR in human U937 cells assessed as downregulation of LPS-induced CCL2 mRNA expression at 10 uM after 6 hrs by qPCR analysis; type: cell-based; method in brief: as §4
[14] = target: T5, Oxysterols receptor LXR-alpha (Homo sapiens, UniProt Q13133); assay: Activation of GAL4 fused human LXR alpha expressed in HEK293 cells after 24 hrs by luciferase reporter gene assay; type: cell-based; method in brief: as §5
T5 sequence (Q13133 whole entry): T1 sequence (whole entry)

Structure (SMILES)	Efficacy [1]	Efficacy [2]	Activity [3]	Activity [4]	Activity [5]	Activity [6]	Activity [7]	Activity (Homo sapiens [8])	Activity (Homo sapiens [9])	Activity [10]	Activity (HEK293)	Activity [11]	EC50 [12]	Activity (Homo sapiens [13])	fold induction at 10 µM [5]	EC50 [14]
CC[C@@H](C(C)C)[C@H]1O[C@@H]1[C@@H](C)[C@H]1CC[C@H]2[C@@H]3CC=C4C[C@@H](O)CC[C@]4(C)[C@H]3CC[C@]12C	489%	142%	Not Active	Active	Not Active	Not Active	Not Active	Active	Active	Not Active	inactive	inactive				
CC[C@@H](C(C)C)[C@@H]1O[C@H]1[C@@H](C)[C@H]1CC[C@H]2[C@@H]3CC=C4C[C@@H](O)CC[C@]4(C)[C@H]3CC[C@]12C	56.8%	36.3%	Not Active	Not Active	Not Active	Not Active	Not Active	Active		Not Active	inactive	inactive				
CC(C)[C@@H](C)CC(=O)[C@@H](C)[C@H]1CC[C@H]2C3=CC=C4C[C@@H](O)CC[C@]4(C)[C@H]3CC[C@]12C	70.2%		Not Active	Not Active	Not Active	Not Active	Not Active	Active		Not Active	inactive	inactive	Not Active			
O=S(=O)(c1ccccc1)N(CC(F)(F)F)c1ccc(C(O)(C(F)(F)F)C(F)(F)F)cc1 [T091317]			Not Active	Not Active	Not Active	Active	Not Active	Active		Not Active				Active		
CC(C)[C@@H](C)[C@@H]1O[C@H]1[C@@H](C)[C@H]1CC[C@H]2C3=CC=C4C[C@@H](O)CC[C@]4(C)[C@H]3CC[C@]12C	51.7%	48.5%	Not Active	Active		Not Active	Not Active	Active		Not Active	inactive	inactive		Active	< 2	
CC[C@H](C(=O)C[C@@H](C)[C@H]1CC[C@H]2[C@@H]3CC=C4C[C@@H](O)CC[C@]4(C)[C@H]3CC[C@]12C)C(C)C	12.4%	46.4%	Not Active	Not Active		Not Active	Not Active	Active	Active	Not Active	inactive	inactive			< 2	
CC[C@@H](C(C)C)[C@H](O)C[C@@H](C)[C@H]1CC[C@H]2[C@@H]3CC=C4C[C@@H](O)CC[C@]4(C)[C@H]3CC[C@]12C			Not Active	Not Active	Not Active	Not Active	Not Active	Active	Active	Not Active	inactive	inactive		Active		
CC[C@H](CC(=O)[C@@H](C)[C@H]1CC[C@H]2[C@@H]3CC=C4C[C@@H](O)CC[C@]4(C)[C@H]3CC[C@]12C)C(C)C													Not Active			Not Active
CC(C)[C@@H](C)C(=O)C[C@@H](C)[C@H]1CC[C@H]2C3=CC=C4C[C@@H](O)CC[C@]4(C)[C@H]3CC[C@]12C	151%		Not Active	Not Active	Not Active	Not Active	Not Active	Active		Not Active	inactive	inactive	Not Active			
CC(C)[C@@H](C)[C@H](O)C[C@@H](C)[C@H]1CC[C@H]2C3=CC=C4C[C@@H](O)CC[C@]4(C)[C@H]3CC[C@]12C	63.9%		Not Active	Not Active	Not Active	Not Active	Not Active	Active		Not Active	inactive	inactive	Not Active			
